This is a sample that favours compounds with a hit; in the whole collection about 3% have one here.
BB579 growth dn: yeast BB579 growth reduction in restrictive medium | S. cerevisiae BB579 growth, OD615, 48 h | inhibition, % at 10 µM | 140,000 tested, 0.51% active | AID 804;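 active means inhibition above a set limit, 3 SD over the mean compound inhibition, cut at about 44% in these data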
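Assay system – yeast BB579 (DeaD) · Dosing – single compound dose of 10 µM, 0.25% DMSO final · Detection – OD615 turbidity measurement · Buffer or medium – CSMM-D restrictive synthetic medium containing dextrose (glucose) · Benchmarks – positive control amphotericin B 10 µg/mL · Incubation – 48 h exposure, 30 °C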
RAM network inh: inhibitors of the yeast RAM network | S. cerevisiae dse1pr::URA3 reporter, 5-FOA growth OD615, 2 d; analog-sensitive cbk1-as2 kinase mutant strain | inhibition, % at 50 µM | 190,000 tested, 1.8% active | AID 868;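 active means inhibition above a set limit, 3 SD over mean compound inhibition, cut at about 8.4% in these data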;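 further: inhibition rescues growth on 5-FOA so higher OD means more RAM inhibition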
Yeast life ext: extends the lifespan of yeast; S. cerevisiae growth with nicotinamide, OD615; deaD strain in restrictive glucose medium; 130,000 tested, 0.68% active; inhibition of the nicotinamide effect, % at 10 µM;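 active means inhibition above a set limit, placed 3 SD over the median of all compounds, cut at about 26% in these data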
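Assay system: engineered S. cerevisiae DeaD replicative-lifespan strain, galactose-grown log-phase cells; Buffer or medium: CSMM-D glucose medium, restrictive; Probe or stimulus: nicotinamide 1.5 mM; Compound: single dose 10 µM compound, 0.25% DMSO; Schedule: 4 h preincubation then 48 h treatment at 30 °C; Technique: OD615 measurement.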
INS promoter inh: TRM-6 insulin promoter activity inhibition. TRM-6 cells, insulin promoter-eGFP reporter, imaging; reporter expression induced with tamoxifen. inhibition, % at 2 µM. 130,000 tested, 0.9% active;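 active means inhibition above the mean plus 3 SD, with well images judged a real hit on visual review, cut at about 60% in these data, passing the limit was not always enough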
Insulin prom up: MIN6 insulin promoter up-regulation; z-score at 5 µM; MIN6 insulin promoter-GFP reporter, high-content imaging; hits give high values; 190,000 tested, 0.3% active;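 active means z-score above 3 at 5 µM with at least 500 cells counted in the well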
Large screens that a line does not name were inactive; ! = not active in a repeat.

O=C1c2cccc3c(N4CCCCC4)ccc(c23)C(=O)N1c1ccc(O)cc1	Insulin prom up 6.1 (no result: BB579 growth dn, Yeast life ext, INS promoter inh)
CCOC(=O)C(C)(C)N(Cc1cccc(C)c1)S(=O)(=O)c1ccc(Cl)c([N+](=O)[O-])c1	RAM network inh 11.1 (no result: INS promoter inh)
CN=C(NC1CCCCC1)c1ccc(Cl)cc1	none
CN1CCN(CC(=O)N2CCn3c4c(c5cc(C6CCCCC6)ccc53)CCCC42)CC1 (stereo not given)	BB579 growth dn 100
Cn1c(=NC(=O)c2ccc(S(=O)(=O)N3CCCc4ccccc43)cc2)sc2cc(S(C)(=O)=O)ccc21	RAM network inh 10.4 (no result: INS promoter inh, Insulin prom up)
O=C(NCCc1nnc2ccc(NCc3ccc(Cl)cc3)nn12)c1ccccc1	RAM network inh 8.5 (no result: BB579 growth dn, Yeast life ext)
O=C(CN1CCN(c2ccc([N+](=O)[O-])cc2)CC1)Nc1nccs1	INS promoter inh 76.9
Cc1ccc(C)n1-c1sc2c(c1C#N)CCCC2	RAM network inh 10.1 (no result: Yeast life ext)
CCS(=O)(=O)c1ccc2oc(SCC(=O)NCCc3ccc(F)cc3)nc2c1	none (no result: BB579 growth dn, Yeast life ext)
O=C(CNCc1ccccc1)Nc1ccc(Oc2ccccc2)cc1	RAM network inh 10.9 (no result: BB579 growth dn, Yeast life ext, INS promoter inh)
Cc1[nH]n(-c2ncc(-c3ccccc3)s2)c(=O)c1C(c1ccc(Br)cc1)C(C#N)C#N (stereo not given)	RAM network inh 11
O=C(CN1CCN(S(=O)(=O)c2ccccc2F)CC1)Nc1ccccc1C(=O)c1ccccc1	RAM network inh 11 (no result: BB579 growth dn, Yeast life ext, INS promoter inh)
CCCCCCCCC[n+]1cccc2c3ccccc3ccc21	Insulin prom up inconclusive (no result: INS promoter inh)
Cc1ccc(C(=O)CSc2ncnc3sc4c(c23)CCC(C)C4)cc1 (stereo not given)	RAM network inh 8.6 (no result: Yeast life ext, Insulin prom up)
COC(=O)C(=C/C(C)=C/c1cccnc1)C(=O)OC	none (no result: BB579 growth dn, Yeast life ext, INS promoter inh)
c1ccc(CNc2nc(-c3cccs3)nc3ccccc23)nc1	INS promoter inh 91.7 (no result: BB579 growth dn, Yeast life ext)
CCCS(=O)(=O)c1nnnn1-c1cccc(OC)c1	BB579 growth dn 95.9
COc1ccc(OC)c(NC(=O)c2ccno2)c1	none (no result: BB579 growth dn, Yeast life ext)
COc1ccc(CCNC(=O)CN(c2cccc([N+](=O)[O-])c2)S(C)(=O)=O)cc1OC	none (no result: BB579 growth dn, Yeast life ext, Insulin prom up)
Cc1ccc(NC(=O)c2cc(S(=O)(=O)NCCc3ccccc3)ccc2F)cc1Cl	none (no result: INS promoter inh)
CCOc1ccc(N2C(=O)CN(CC(=O)OC)C2=S)cc1	none (no result: BB579 growth dn, Yeast life ext)
COc1ccc2c3c(cccc13)NN=C2C	INS promoter inh 78.6 (no result: BB579 growth dn, RAM network inh, Yeast life ext, Insulin prom up)
Cc1ccc(NC2=C(Cl)C(=O)OC2NC(=O)c2ccccc2)cc1 (stereo not given)	RAM network inh 9.3 (no result: Yeast life ext, Insulin prom up)
C=CCOc1ccc(/C=C2\C(=N)N3N=C(S(=O)(=O)CC)SC3=NC2=O)cc1OC	RAM network inh 9.6 (no result: BB579 growth dn, Yeast life ext, Insulin prom up)
Oc1ccc(N=Nc2nc(-c3ccccc3)c(-c3ccccc3)[nH]2)cc1	RAM network inh 8.8
CC(C)N(C(=S)Nc1cccc(C(F)(F)F)c1)C(C)c1ccccn1 (stereo not given)	none (no result: BB579 growth dn, Yeast life ext, Insulin prom up)
N#Cc1cc(C(=O)c2ccccc2O)cn(-c2nccs2)c1=O	none
COCCCn1cnc2c(c1=O)c1nc3ccccc3nc1n2-c1ccccc1	INS promoter inh 90.9 (no result: Insulin prom up)
CC(c1ccco1)N(C(=O)c1ccccc1NS(=O)(=O)c1ccc(Cl)c([N+](=O)[O-])c1)c1ccccn1 (stereo not given)	Yeast life ext 40
N=C1C(c2ccccc2)=C(O)CN1c1cccc(S(=O)(=O)N2CCCCC2)c1	none (no result: BB579 growth dn, RAM network inh, Yeast life ext, INS promoter inh)
CCOC(=O)c1ccc(CN(Cc2ccc(C)cc2)S(=O)(=O)c2cccc([N+](=O)[O-])c2)cc1	RAM network inh 10
COc1cccc(-n2nnnc2SCC(=O)Nc2ccc(C(C)=O)cc2)c1	none (no result: Yeast life ext)
Cc1ccc(C)c(/C=C(\C(=O)O)c2ccc(S(=O)(=O)N3CCCCC3)s2)c1	none (no result: BB579 growth dn, Yeast life ext, INS promoter inh)
CC(C)(C)c1cc(NCCCn2ccnc2)n2ncc(-c3ccc(Cl)cc3)c2n1	BB579 growth dn 85.5 (no result: Insulin prom up)
CCCC[C@@H]1C[C@H]1[C@@H](NC(=O)c1cccs1)c1ccc(Cl)cc1	RAM network inh 9.8
CCOc1ccc(OCC(=O)c2c(O)c3ccccc3oc2=O)cc1	Yeast life ext 44
c1ccc2[nH]c(-c3ccnc4ccccc34)nc2c1	INS promoter inh 85.7!
c1ccc(-c2ccc(-n3ccnc3)cc2)cc1	none
CC(NC(=O)CSc1ccccc1C(=O)O)C1CC2CCC1C2 (stereo not given)	none (no result: BB579 growth dn, Yeast life ext, INS promoter inh)
Cc1ccc(-n2nc3c(c2NC(=O)c2ccc4c(c2)OCO4)CS(=O)C3)cc1 (stereo not given)	none
O=C(NCc1ccccn1)C12CC3CC(CC(C3)C1)C2	none (no result: BB579 growth dn, Yeast life ext, INS promoter inh)
CCc1ccc(OCC(=O)NC(NC(=S)Nc2ccc(Cl)cc2)C(Cl)(Cl)Cl)cc1 (stereo not given)	RAM network inh 9.5
Cc1cc(C)nc(N2CCCC(CCC(=O)NCc3ccc(F)c(F)c3)C2)n1 (stereo not given)	none (no result: BB579 growth dn, Yeast life ext, INS promoter inh)
CCN1C/C(=C/c2cccc([N+](=O)[O-])c2)C(=O)/C(=C/c2cccc([N+](=O)[O-])c2)C1	INS promoter inh 100.0
COc1ccc(C2CC(c3cccs3)=NN2C(=O)CSc2nc3ccccc3s2)cc1 (stereo not given)	none
COc1ccc(NC(=O)C(c2ccc(C)cc2)N(C)C(=O)CNC(C)=O)cc1 (stereo not given)	none (no result: Insulin prom up)
Cc1ccc(OCC(=O)N2N=C(C(F)(F)F)CC2(O)C(C)(C)C)cc1C (stereo not given)	none (no result: Insulin prom up)
COC(=O)c1cc(-c2ccc(Cl)cc2Cl)n[nH]1	INS promoter inh 77.8 (no result: BB579 growth dn, Yeast life ext)
CC(Sc1nc2c(cc1C#N)CCCCC2)C(=O)O (stereo not given)	none (no result: BB579 growth dn, Yeast life ext, INS promoter inh)
C=CCn1c(SCC(=O)N2CCCCC2)nc(O)cc1=O	Yeast life ext 48.1
COc1ccccc1C(=O)NC(=O)CSc1cccc[n+]1[O-]	none (no result: BB579 growth dn, Yeast life ext)
CCCSc1nc(-c2ccccc2)cc(C(F)(F)F)c1C#N	none
O=C(CSc1ccc2ccccc2n1)NCCC1=CCCCC1	RAM network inh 8.6 (no result: INS promoter inh)
CCCCOc1ccc(C(=O)Nc2ccc(C)cc2[N+](=O)[O-])cc1	RAM network inh 9.1
O=c1c2c(nc3n1CCCCC3)-c1ccccc1CC21CCCCC1	RAM network inh 9.9 (no result: Yeast life ext)
Cc1nc(NC(=O)c2cccc(-c3cc4ccccc4oc3=O)c2)ccc1Br	none (no result: INS promoter inh)
COc1cc(OC)c2nc(C)c3c(c2c1)N(c1ccc(O)cc1)CC3	none (no result: Insulin prom up)
CC(C)(C)c1cc(C(c2cccnc2)N2CCN(CCO)CC2)cc(C(C)(C)C)c1O (stereo not given)	BB579 growth dn 95.7
CC1CCCCC12NC(=O)N(CC(=O)Nc1ccccc1N1CCOCC1)C2=O (stereo not given)	none (no result: BB579 growth dn, Yeast life ext, INS promoter inh)
C/C(O)=c1/ccc2cccc3nc(C)nc1c23	BB579 growth dn 69.3 (no result: INS promoter inh)
COc1cccc(NC(=O)COC(=O)c2ccccc2C(=O)N2CCN(c3ccccc3)CC2)c1	none (no result: BB579 growth dn, Yeast life ext, INS promoter inh)
Nc1ccccc1C(=O)N/N=C1\C2CN3CCN(C2)CC1(c1ccccc1)C3	none
Cc1ccc(Nc2nc(N)c(C#N)c(CC#N)c2C#N)cc1	none (no result: BB579 growth dn, Yeast life ext, INS promoter inh)
COc1ccc(CCNC(=O)COc2ccc(S(=O)(=O)NC3CCCCC3)cc2Cl)cc1	RAM network inh 10.0 (no result: INS promoter inh)
COc1cccc(CN(C)C(=O)c2cccc(OC3CCN(C4CCCC4)CC3)c2)c1	none (no result: BB579 growth dn, Yeast life ext, INS promoter inh)
CC1CCc2c(sc3nc(CSc4nnnn4C)[nH]c(=O)c23)C1 (stereo not given)	none (no result: BB579 growth dn, RAM network inh, Yeast life ext, INS promoter inh)
Cc1ccccc1OCC(=O)N1N=C(C(F)(F)F)CC1(O)C(C)(C)C (stereo not given)	RAM network inh 9.2 (no result: Yeast life ext, Insulin prom up)
COc1cccc(Nc2nc3ccccc3n2C(C)C)c1	INS promoter inh 61.5
